Some results are limits rather than exact numbers.

Assay [1] has as its system PP1. The conditions noted are these: biochemical assays; cited from earlier work.
Assay [2] addresses T1, CD45 (Homo sapiens, UniProt P08575).
T1 sequence (P08575 26-1306): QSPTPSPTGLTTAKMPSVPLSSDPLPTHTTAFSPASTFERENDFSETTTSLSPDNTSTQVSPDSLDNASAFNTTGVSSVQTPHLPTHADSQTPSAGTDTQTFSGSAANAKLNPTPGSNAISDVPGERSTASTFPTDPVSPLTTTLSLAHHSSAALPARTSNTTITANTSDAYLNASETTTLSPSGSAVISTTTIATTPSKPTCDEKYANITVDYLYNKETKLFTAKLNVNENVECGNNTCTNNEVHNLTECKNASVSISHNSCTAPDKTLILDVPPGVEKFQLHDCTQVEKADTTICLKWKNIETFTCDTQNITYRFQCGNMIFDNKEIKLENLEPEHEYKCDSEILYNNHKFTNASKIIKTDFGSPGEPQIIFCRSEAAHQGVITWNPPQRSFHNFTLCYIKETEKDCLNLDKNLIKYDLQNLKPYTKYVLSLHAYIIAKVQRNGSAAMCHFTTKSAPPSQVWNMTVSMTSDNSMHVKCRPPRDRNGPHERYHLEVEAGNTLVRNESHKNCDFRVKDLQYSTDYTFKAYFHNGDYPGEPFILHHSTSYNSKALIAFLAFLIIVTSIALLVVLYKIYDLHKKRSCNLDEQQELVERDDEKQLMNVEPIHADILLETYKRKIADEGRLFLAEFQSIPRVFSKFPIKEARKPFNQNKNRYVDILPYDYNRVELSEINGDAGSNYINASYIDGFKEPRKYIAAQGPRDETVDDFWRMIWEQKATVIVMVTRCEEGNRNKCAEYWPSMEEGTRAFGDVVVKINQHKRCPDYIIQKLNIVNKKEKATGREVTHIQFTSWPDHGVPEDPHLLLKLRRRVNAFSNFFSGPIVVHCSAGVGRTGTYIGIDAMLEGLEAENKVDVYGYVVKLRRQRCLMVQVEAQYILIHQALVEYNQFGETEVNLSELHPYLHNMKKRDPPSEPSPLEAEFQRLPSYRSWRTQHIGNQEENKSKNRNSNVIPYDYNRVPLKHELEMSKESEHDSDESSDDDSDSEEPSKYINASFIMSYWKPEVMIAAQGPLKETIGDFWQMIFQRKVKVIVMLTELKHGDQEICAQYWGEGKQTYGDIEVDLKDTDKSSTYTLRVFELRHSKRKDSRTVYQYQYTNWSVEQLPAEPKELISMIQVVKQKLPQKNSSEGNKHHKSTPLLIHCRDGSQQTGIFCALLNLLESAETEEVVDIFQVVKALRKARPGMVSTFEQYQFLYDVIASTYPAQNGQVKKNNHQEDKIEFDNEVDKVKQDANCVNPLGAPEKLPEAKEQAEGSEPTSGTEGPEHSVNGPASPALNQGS
As to the kind of experiment: PTP-catalyzed pNPP hydrolysis, CD45. In kind it is biochemical. The gist of the method: (§1)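 pNPP hydrolysis was run at 25 °C in 50 mM 3,3-dimethylglutarate, pH 7.0, 1 mM EDTA, ionic strength 0.15 M (NaCl). pNPP was fixed at each enzyme's experimentally determined Km, and reactions were started with enzyme. They were quenched with NaOH and corrected with no-enzyme controls. p-Nitrophenol was read at 405 nm. IC50 was fitted from AI/A0 = IC50/(IC50+[I]).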

Assay [3] relates to macrophage progenitor cells expressing MIEG3, wild-type SHP2, or SHP2/E76K. As to the kind of experiment: GM-CSF induced ERK1/2 activation in macrophage progenitors. Format: cell-based. The conditions noted are these: 2 µM for 2 hours, GM-CSF 50 ng/mL for 60 minutes. The gist of the method:
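Bone marrow low-density mononuclear cells were transduced (empty vector, wild-type SHP2 or SHP2/E76K), EGFP-sorted and grown 5 days in M-CSF 100 ng/mL to give macrophage progenitors. These were serum- and growth factor-starved 16 h, pretreated 2 h with DMSO or 2 µM test compound, then left unstimulated or given GM-CSF 50 ng/mL for 60 min. Extracts were immunoblotted for phospho-ERK1/2 and total ERK1/2.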

For assay [4], the target named is T2, Lyp (Homo sapiens, UniProt Q9Y2R2).
T2 sequence (Q9Y2R2 1-807): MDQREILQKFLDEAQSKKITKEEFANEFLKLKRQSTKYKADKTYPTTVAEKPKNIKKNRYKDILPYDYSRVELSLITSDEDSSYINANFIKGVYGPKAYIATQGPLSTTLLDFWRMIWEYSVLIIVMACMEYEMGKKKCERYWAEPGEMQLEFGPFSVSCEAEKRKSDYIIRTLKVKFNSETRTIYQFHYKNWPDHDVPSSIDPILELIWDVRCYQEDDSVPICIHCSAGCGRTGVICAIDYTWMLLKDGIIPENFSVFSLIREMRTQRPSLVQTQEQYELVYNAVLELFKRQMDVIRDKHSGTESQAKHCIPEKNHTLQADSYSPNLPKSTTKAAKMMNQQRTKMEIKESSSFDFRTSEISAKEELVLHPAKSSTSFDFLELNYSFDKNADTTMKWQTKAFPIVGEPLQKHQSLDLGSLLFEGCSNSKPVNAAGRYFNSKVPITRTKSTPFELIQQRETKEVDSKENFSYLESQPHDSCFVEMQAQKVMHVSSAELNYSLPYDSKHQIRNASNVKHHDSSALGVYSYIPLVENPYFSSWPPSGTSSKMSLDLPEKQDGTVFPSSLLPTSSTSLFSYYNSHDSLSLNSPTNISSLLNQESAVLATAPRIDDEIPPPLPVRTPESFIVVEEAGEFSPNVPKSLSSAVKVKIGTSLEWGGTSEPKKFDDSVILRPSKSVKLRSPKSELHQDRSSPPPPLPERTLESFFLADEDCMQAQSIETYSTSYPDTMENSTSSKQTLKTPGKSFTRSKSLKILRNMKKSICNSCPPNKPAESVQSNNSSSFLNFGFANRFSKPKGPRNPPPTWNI
Nature of the assay: PTP-catalyzed pNPP hydrolysis, Lyp. Format: biochemical. The gist of the method: as §1

Assay [5] has as its system PP2A. The conditions noted are these: biochemical assays; cited from earlier work.
Assay [6] deals with SHP1 (Homo sapiens, UniProt P29350). As to the kind of experiment: PTP-catalyzed pNPP hydrolysis, SHP1. Format: biochemical. The gist of the method:
as §1

The subject of assay [7] is Jurkat T cells. Nature of the assay: TCR-mediated ERK1/2 activation in Jurkat T cells. Format: cell-based. The note with it: 2 h pretreatment (2 µM), 10 µg/mL anti-CD3.

Sequence of SHP1 (P29350 whole entry): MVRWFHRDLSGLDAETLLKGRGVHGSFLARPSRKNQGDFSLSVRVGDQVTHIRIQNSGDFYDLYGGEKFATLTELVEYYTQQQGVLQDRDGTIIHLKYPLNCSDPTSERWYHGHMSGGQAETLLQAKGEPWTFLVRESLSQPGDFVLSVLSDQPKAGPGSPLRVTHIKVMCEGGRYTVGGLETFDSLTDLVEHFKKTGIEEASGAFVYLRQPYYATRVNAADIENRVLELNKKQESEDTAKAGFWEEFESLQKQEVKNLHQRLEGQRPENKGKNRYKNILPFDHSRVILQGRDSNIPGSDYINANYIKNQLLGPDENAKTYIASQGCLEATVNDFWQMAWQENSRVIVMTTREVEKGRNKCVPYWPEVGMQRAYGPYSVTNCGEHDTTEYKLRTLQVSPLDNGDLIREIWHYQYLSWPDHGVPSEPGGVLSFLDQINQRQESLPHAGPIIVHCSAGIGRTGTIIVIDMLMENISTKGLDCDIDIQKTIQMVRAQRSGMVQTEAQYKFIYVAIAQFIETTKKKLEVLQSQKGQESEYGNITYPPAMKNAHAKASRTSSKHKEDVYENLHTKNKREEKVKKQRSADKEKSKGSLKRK

For `C=C/C(=C/C(=O)C[C@H](C)C[C@@H](C)CC[C@H](O)[C@H](C)C(=O)C[C@@H](O)[C@H](C)[C@@H](C)OC(=O)C[C@@H](O)C1=C(C)C(=O)OC1=O)CC` [TTN, tautomycetin], the “inhibition of PP1” value in assay [1] is “low nM range”. Moreover, the IC50 (in general, the concentration needed to halve the response being measured) is more than 50 µM in assay [2], 20 ± 2 µM in assay [4] and 14.6 ± 1.1 µM in assay [6]. Further, the “effect on ERK1/2 hyperactivation in SHP2/E76K-expressing cells” value in assay [3] is recorded as “effectively inhibited”. In addition, the “effect on GM-CSF induced ERK1/2 activation” value in assay [3] was “abrogated”. Further, the “inhibition of PP2A” value in assay [5] was “low nM range”. Also, the “effect on TCR-mediated ERK1/2 activation” value in assay [7] was “strongly reduced”.

These data come from article PMC3034256 (Chemistry & biology, 2011).
